Legend:
[1] = biological target: T1, Dual specificity protein kinase TTK (Homo sapiens) (UniProt P33981); test: Inhibition of human recombinant TTK at 40 nM in presence of ATP by radiometric assay relative to control
T1 sequence (whole entry): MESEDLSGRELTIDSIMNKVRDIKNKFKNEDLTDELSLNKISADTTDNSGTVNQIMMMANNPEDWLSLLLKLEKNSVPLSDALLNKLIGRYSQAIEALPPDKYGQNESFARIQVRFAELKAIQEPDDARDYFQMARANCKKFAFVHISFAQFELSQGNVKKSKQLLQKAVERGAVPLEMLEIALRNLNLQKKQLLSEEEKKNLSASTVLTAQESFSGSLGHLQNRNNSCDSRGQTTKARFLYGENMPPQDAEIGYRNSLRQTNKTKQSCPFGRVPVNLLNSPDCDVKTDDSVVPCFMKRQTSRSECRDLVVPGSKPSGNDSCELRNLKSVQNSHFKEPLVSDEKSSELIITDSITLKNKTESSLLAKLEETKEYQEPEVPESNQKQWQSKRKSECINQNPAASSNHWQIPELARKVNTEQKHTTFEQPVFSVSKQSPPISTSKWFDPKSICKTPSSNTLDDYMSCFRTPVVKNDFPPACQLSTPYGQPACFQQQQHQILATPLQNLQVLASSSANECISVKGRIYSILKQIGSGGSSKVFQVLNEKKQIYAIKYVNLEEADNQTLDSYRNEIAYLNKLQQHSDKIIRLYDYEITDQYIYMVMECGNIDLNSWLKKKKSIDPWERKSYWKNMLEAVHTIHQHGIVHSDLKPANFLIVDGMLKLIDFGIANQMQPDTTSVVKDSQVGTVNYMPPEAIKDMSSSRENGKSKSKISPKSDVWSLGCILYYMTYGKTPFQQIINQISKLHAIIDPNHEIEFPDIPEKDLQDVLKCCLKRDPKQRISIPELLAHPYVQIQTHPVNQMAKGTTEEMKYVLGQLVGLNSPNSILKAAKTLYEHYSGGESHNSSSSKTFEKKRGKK

[2] = biological target: T2, Serine/threonine-protein kinase tousled-like 1 (Homo sapiens) (UniProt Q9UKI8); test: Inhibition of human recombinant TLK1 at 15 nM in presence of ATP by radiometric assay relative to control
T2 sequence (whole entry): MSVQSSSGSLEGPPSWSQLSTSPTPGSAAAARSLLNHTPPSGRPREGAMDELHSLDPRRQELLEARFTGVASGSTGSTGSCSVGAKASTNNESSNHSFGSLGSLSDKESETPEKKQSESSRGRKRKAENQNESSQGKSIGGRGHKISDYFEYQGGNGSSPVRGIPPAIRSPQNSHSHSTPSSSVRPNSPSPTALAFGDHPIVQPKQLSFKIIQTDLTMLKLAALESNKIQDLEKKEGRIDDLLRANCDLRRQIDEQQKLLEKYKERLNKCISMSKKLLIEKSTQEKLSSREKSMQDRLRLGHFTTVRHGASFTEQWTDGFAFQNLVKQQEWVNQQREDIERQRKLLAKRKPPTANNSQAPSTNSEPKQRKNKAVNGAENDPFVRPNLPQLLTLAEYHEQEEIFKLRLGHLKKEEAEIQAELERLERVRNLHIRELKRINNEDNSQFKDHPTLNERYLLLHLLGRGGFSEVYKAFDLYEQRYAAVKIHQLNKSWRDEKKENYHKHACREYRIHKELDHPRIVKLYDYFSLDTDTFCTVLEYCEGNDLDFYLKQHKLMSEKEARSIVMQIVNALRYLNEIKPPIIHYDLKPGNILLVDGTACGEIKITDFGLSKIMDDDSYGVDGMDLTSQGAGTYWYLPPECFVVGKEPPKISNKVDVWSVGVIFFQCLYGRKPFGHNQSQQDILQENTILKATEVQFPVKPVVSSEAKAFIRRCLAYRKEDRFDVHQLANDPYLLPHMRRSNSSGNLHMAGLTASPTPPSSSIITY

[3] = biological target: Activated CDC42 kinase 1 (Homo sapiens) (UniProt Q07912); test: Inhibition of human recombinant ACK at 500 nM in presence of ATP by radiometric assay relative to control
In short: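 Panel of 327 recombinant human kinases in radiometric activity assays, each screened in duplicate at a single inhibitor concentration; percent activity remaining relative to vehicle control, percent inhibition taken as 100 minus activity remaining.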

[4] = biological target: T3, Inhibitor of nuclear factor kappa-B kinase subunit beta (Homo sapiens) (UniProt O14920); test: Inhibition of human recombinant IKKb at 500 nM in presence of ATP by radiometric assay relative to control
T3 sequence (whole entry): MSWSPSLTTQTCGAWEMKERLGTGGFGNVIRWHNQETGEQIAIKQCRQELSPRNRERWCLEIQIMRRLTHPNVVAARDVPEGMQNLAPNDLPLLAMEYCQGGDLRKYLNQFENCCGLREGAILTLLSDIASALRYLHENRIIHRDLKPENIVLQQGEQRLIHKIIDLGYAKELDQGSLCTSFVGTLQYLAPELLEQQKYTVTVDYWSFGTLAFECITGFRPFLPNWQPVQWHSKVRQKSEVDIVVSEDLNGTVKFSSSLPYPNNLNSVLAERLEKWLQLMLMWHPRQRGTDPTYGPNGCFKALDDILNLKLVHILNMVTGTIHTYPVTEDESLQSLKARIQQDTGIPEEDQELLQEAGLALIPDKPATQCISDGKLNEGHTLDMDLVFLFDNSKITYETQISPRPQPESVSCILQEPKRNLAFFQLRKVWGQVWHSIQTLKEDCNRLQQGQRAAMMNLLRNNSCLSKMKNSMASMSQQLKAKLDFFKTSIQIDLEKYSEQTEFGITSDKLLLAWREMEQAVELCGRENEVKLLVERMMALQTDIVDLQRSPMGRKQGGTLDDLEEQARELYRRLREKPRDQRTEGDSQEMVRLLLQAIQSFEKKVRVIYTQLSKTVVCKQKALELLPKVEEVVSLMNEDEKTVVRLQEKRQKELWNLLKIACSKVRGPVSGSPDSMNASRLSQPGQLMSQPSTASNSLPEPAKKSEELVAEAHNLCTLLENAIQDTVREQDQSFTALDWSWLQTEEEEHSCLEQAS

Chain of Activated CDC42 kinase 1 (Homo sapiens) (Q07912 whole entry, looked up): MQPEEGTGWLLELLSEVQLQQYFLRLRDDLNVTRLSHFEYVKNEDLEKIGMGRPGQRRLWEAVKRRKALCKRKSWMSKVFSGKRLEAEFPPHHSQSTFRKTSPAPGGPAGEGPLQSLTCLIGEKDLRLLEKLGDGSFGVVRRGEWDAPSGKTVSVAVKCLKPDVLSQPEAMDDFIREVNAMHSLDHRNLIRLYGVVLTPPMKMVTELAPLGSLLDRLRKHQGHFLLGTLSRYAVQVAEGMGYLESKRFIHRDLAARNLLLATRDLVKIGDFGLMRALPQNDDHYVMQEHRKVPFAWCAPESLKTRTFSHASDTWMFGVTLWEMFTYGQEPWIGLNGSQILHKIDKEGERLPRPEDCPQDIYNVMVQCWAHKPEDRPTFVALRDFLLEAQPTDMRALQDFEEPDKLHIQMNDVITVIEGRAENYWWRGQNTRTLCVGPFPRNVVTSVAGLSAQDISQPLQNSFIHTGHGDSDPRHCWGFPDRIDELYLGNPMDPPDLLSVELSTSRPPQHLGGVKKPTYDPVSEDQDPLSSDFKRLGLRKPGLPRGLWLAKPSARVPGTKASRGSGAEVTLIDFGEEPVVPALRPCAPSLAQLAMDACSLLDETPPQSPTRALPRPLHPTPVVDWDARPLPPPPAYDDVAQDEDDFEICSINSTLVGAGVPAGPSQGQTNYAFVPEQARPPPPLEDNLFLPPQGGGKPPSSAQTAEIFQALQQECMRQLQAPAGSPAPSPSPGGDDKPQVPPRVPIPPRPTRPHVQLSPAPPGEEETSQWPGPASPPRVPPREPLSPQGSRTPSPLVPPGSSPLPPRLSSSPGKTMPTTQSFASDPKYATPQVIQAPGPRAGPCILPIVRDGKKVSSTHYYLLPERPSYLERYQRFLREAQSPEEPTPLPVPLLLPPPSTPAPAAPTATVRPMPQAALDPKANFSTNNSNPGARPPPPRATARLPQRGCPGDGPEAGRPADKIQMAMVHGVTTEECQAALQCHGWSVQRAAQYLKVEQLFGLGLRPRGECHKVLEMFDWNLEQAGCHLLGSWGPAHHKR

An inhibition [1] of 33% was found for `O=C(N[C@@H](C1CC1)C(F)(F)F)c1cc(-c2cnn3cc(-c4ccc(F)cc4)cnc23)cs1` in this work.

An inhibition [2] of 0% was found for `CC(C)[C@H](NC(=O)c1cc(-c2cnn3cc(-c4ccc(OCCN5CCCCC5)cc4)cnc23)cs1)C(F)(F)F` in this work.

An inhibition [3] of 31% and an inhibition [4] of 2% were found for `CNC(=O)c1ccccc1Oc1nc(Nc2cc(OC)c(OC)c(OC)c2)ncc1Br` in this work.
